# Experimental data from ChEMBL document CHEMBL2424619, “Small-molecule ligands of methyl-lysine binding proteins: optimization of selectivity for L3MBTL3” (J Med Chem, 2013).
# Columns and labels:
# [1] = target: PHD finger protein 23 (Homo sapiens, UniProt Q9BUL5); assay: Inhibition of PHF23 (unknown origin) after 30 mins by AlphaScreen assay
# In short: (§1)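 AlphaScreen competition with histone peptide. Compounds in 3-fold, 10-point dilutions, top 10 or 30 μM; buffer 20 mM Tris pH 8.0, 25 mM NaCl, 2 mM DTT, 0.05% Tween-20. Protein-peptide mix 30 min RT, then streptavidin donor plus nickel-chelate acceptor beads (GST acceptor beads for GST-tagged PHF23, JARID1A) 30 min RT dark. Protein-free His6-biotin peptide counterscreen.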
# [2] = target: T1, Scm-like with four MBT domains protein 1 (Homo sapiens, UniProt Q9UHJ3); assay: Inhibition of SFMBT1 (unknown origin) after 30 mins by AlphaScreen assay
# T1 sequence (Q9UHJ3 whole entry): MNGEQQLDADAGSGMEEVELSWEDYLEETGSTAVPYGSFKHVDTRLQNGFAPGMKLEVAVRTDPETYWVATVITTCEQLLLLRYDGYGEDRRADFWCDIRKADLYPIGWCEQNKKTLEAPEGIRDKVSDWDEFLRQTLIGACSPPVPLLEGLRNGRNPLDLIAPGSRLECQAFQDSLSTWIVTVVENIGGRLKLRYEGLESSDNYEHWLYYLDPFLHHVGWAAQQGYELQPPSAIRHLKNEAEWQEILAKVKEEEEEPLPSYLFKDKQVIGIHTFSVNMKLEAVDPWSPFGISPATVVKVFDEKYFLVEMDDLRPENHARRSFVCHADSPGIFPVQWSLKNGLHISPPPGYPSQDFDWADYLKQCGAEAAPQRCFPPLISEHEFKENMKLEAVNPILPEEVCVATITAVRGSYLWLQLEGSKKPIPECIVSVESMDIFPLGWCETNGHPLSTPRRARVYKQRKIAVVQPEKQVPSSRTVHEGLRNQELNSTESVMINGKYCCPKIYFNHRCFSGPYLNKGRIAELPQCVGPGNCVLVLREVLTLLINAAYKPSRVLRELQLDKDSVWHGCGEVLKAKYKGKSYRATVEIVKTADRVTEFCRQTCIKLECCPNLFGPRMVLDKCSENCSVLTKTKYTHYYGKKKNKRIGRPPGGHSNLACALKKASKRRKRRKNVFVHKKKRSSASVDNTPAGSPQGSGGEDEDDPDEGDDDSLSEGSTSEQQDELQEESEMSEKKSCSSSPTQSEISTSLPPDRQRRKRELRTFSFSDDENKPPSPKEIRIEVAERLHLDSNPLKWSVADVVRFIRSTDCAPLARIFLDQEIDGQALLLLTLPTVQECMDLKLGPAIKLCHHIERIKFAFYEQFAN
# In short: as §1, with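 “dark. […]” for “dark.”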
# [3] = target: T2, E3 ubiquitin-protein ligase UHRF1 (Homo sapiens, UniProt Q96T88); assay: Inhibition of UHRF1 (unknown origin) after 30 mins by AlphaScreen assay
# T2 sequence (Q96T88 whole entry): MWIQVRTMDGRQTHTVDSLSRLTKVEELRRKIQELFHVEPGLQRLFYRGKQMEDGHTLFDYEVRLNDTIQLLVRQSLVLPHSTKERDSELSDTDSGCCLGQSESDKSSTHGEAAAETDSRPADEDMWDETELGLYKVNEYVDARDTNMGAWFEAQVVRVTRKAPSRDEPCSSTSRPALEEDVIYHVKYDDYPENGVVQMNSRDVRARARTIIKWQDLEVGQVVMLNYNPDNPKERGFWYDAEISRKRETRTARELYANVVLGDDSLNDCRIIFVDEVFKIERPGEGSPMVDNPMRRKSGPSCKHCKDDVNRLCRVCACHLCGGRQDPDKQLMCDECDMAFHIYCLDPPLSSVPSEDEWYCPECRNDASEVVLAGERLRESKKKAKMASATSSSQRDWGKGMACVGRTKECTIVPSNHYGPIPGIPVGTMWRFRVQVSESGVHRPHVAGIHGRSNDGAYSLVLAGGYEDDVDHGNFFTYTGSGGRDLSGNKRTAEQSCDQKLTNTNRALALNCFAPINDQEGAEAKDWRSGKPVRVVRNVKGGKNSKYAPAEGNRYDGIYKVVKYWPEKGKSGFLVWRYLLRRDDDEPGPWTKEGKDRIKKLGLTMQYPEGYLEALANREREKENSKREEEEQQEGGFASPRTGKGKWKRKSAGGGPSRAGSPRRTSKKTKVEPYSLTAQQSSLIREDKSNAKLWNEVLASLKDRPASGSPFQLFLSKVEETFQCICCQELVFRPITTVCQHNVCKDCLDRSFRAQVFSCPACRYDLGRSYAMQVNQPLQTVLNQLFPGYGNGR
# In short: as §1, with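 “dark. […]” for “dark.”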
# [4] = target: TP53-binding protein 1 (Homo sapiens, UniProt Q12888); assay: Inhibition of 53BP1 (unknown origin) after 30 mins by AlphaScreen assay
# Sequence of TP53-binding protein 1 (Q12888 whole entry): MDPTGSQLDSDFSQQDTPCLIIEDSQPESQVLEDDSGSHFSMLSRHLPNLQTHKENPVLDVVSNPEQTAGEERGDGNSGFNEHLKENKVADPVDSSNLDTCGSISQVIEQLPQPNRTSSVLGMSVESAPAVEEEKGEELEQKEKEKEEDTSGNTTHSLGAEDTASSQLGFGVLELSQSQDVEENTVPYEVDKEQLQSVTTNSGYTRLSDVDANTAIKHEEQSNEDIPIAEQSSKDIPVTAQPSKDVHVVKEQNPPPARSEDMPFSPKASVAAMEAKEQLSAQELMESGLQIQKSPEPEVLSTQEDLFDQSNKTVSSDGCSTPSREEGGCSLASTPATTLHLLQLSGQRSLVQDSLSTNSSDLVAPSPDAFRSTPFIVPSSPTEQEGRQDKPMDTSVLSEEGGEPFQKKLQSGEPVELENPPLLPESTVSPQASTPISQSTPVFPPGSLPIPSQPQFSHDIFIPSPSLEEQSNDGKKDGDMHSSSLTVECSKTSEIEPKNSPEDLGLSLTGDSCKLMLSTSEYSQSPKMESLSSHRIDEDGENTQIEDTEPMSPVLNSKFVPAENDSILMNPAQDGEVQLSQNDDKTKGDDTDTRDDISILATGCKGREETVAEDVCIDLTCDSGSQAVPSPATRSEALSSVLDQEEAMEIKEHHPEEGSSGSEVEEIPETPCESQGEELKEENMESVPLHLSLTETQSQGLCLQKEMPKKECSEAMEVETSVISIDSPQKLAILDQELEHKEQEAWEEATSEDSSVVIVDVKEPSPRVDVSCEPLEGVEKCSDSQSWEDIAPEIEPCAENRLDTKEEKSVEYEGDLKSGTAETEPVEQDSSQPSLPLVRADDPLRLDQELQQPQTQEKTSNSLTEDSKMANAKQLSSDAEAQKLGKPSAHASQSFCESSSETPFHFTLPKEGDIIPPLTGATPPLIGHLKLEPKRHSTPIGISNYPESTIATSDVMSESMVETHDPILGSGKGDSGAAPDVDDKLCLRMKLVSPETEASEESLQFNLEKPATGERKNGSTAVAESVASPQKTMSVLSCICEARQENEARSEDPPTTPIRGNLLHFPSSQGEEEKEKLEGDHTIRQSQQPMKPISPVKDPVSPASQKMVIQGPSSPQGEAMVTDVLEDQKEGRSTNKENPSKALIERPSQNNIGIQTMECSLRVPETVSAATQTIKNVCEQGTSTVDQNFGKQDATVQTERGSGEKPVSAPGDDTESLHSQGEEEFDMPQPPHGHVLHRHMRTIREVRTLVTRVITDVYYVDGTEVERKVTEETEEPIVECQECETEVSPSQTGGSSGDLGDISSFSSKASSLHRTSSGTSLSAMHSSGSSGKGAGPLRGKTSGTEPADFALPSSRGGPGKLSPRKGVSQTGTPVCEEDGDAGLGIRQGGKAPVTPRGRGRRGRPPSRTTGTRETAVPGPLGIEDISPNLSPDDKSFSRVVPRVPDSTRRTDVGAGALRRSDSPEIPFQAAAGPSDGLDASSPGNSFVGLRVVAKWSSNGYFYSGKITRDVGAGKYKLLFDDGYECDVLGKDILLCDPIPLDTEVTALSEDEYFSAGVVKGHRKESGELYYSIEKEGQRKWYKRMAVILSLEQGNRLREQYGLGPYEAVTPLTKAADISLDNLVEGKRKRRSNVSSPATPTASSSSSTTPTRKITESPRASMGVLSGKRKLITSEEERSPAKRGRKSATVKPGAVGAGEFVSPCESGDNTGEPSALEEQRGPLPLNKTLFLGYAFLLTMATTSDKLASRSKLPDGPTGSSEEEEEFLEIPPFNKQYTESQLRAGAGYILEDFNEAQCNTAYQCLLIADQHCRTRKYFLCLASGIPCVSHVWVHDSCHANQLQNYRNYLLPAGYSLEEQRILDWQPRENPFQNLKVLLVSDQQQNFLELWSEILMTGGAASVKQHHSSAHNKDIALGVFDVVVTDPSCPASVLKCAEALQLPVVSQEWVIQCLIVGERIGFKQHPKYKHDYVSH
# In short: as §1, with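 “dark. […]” for “dark.”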
# [5] = target: T3, Chromobox protein homolog 7 (Homo sapiens, UniProt O95931); assay: Inhibition of CBX7 (unknown origin) after 30 mins by AlphaScreen assay; in short: as §1
# T3 sequence (O95931 whole entry): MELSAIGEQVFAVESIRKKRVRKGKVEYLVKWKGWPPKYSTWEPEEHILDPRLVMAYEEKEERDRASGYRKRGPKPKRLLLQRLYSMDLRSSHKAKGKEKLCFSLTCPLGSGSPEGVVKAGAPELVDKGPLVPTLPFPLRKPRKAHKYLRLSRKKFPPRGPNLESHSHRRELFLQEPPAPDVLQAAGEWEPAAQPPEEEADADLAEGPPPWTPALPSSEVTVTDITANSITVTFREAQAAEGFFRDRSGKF
# [6] = target: Lysine-specific demethylase 5A (Homo sapiens, UniProt P29375); assay: Inhibition of JARID1A (unknown origin) after 30 mins by AlphaScreen assay
# Sequence of Lysine-specific demethylase 5A (P29375 whole entry): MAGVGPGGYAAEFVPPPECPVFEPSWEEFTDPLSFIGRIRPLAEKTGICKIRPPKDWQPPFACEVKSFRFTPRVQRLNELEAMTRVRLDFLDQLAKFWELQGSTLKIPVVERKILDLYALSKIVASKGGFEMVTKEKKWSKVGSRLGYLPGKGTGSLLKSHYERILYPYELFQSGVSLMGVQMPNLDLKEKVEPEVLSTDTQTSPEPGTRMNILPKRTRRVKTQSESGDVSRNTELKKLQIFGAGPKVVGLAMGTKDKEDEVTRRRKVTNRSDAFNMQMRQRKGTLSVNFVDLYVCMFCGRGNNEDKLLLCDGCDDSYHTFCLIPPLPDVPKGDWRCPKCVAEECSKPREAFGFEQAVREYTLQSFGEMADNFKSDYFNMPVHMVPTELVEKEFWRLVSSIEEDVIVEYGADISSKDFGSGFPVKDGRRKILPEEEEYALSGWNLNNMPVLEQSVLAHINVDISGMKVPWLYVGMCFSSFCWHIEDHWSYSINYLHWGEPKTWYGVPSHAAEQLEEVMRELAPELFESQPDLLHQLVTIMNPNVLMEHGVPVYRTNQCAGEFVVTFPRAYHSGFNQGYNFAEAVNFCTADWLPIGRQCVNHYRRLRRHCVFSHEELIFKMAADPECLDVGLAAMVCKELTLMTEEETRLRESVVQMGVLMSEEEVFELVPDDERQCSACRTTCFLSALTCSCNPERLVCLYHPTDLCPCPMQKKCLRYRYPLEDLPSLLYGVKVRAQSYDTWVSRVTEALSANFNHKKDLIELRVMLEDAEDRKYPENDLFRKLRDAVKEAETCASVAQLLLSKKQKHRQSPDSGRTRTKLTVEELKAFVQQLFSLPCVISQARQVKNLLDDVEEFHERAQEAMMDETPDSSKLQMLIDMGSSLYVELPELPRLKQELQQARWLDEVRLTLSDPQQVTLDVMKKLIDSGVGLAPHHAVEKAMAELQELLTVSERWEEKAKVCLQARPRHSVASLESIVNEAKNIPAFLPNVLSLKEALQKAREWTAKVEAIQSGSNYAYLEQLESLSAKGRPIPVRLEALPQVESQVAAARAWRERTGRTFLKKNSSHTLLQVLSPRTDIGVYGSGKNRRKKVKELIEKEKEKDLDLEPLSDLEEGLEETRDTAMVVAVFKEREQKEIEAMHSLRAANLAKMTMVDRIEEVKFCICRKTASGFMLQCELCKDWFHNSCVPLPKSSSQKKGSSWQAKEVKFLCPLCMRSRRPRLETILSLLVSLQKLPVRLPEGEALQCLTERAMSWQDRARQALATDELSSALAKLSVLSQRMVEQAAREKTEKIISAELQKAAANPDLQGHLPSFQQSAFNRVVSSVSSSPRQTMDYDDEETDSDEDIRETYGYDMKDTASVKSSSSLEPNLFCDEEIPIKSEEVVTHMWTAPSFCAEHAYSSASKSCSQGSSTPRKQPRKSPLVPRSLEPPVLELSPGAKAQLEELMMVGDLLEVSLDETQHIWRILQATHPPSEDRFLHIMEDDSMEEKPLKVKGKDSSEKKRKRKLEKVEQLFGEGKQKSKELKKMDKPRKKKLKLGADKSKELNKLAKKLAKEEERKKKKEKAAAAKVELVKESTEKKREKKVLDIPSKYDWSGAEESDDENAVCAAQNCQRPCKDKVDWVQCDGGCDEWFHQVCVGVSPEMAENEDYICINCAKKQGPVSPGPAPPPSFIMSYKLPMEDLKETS
# In short: as §1, with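 “dark. […]” for “dark.”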
# Sequence of PHD finger protein 23 (Q9BUL5 whole entry): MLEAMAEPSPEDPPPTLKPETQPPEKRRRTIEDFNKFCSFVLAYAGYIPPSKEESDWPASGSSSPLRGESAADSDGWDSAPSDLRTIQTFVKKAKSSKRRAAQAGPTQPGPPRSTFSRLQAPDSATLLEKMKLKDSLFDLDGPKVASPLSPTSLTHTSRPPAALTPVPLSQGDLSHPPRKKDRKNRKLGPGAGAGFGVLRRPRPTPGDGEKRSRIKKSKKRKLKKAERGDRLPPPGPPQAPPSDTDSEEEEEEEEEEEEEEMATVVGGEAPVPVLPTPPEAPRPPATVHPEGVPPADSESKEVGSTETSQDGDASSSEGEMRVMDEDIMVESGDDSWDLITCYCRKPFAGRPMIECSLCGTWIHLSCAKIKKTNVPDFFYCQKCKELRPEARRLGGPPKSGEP
SMILES,IC50 [1] [µM],IC50 [2] [µM],IC50 [3] [µM],IC50 [4] [µM],IC50 [5] [µM],IC50 [6] [µM]
CCN1Cc2ccc(NC(=O)c3ccc(C(=O)N4CCC(C5CCCN5)CC4)cc3Nc3ccccc3)cc2C1 (centres undefined),> 10,> 10,> 10,3.5,> 10,> 10
O=C(c1ccc(C(=O)N2CCC(N3CCCC3)CC2)c([N+](=O)[O-])c1)N1CCC(N2CCCC2)CC1,> 10,> 10,> 10,> 10,> 10,> 10
O=C(c1ccc(C(=O)N2CCC(N3CCCC3)CC2)c(Oc2ccccc2)c1)N1CCC(N2CCCC2)CC1,> 10,> 10,> 10,> 10,> 10,> 10
O=C(c1ccc(C(=O)N2CC3CNCC3C2)cc1)N1CCC(N2CCCC2)CC1 (centres undefined),> 10,> 10,> 10,> 10,> 10,> 10
O=C(c1ccc(C(=O)N2CC3CCC(C2)C3N2CCCC2)cc1)N1CCC(N2CCCC2)CC1 (centres undefined),> 10,> 10,> 10,> 10,> 10,> 10
O=C(c1ccc(C(=O)N2CCC(N3CCCC3)CC2)cc1)N1CCC(N2CCCCC2)CC1,> 10,> 10,> 10,> 10,> 10,> 10
CN1CCCC1C1CCN(C(=O)c2ccc(C(=O)N3CCC(C4CCCN4C)CC3)cc2)CC1 (centres undefined),> 10,> 10,> 10,> 10,> 10,> 10
O=C(c1cccc(C(=O)N2CCC(N3CCCC3)CC2)c1)N1CCC(N2CCCC2)CC1,> 10,> 10,> 10,> 10,> 10,> 10
O=C(c1ccc(C(=O)N2CCC(N3CCCC3)CC2)cc1)N1CCC(C2CCNCC2)CC1,> 10,> 10,> 10,> 10,> 10,> 10
O=C(c1ccc(C(=O)N2CCC(N3CCCCC3)CC2)cc1)N1CCC(N2CCCCC2)CC1,> 10,> 10,> 10,> 10,> 10,> 10
O=C(c1ccc(C(=O)N2CCC(N3CCCC3)CC2)o1)N1CCC(N2CCCC2)CC1,> 10,> 10,> 10,> 10,> 10,> 10
O=C(c1ccccc1C(=O)N1CCC(N2CCCC2)CC1)N1CCC(N2CCCC2)CC1,> 10,> 10,> 10,4.7,> 10,> 10
O=C(c1ccc(C(=O)N2CCCC(N3CCCC3)CC2)cc1)N1CCCC(N2CCCC2)CC1 (centres undefined),> 10,> 10,> 10,> 10,> 10,> 10
O=C(c1ccc(C(=O)N2CCC3(CCNC3)CC2)cc1)N1CCC(N2CCCC2)CC1,> 10,> 10,> 10,> 10,> 10,> 10
